Results taken from ChEMBL document CHEMBL2010709, “Pinophilins A and B, inhibitors of mammalian A-, B-, and Y-family DNA polymerases and human cancer cell proliferation” (J Nat Prod, 2012).
Active and inactive are the calls of the source. No cut-off for these calls is given here.

How the values were obtained:
Oryza sativa = assay: Inhibition of rice cv. Nipponbare recombinant C-terminal-His6-tagged DNA polymerase lambda expressed in Escherichia coli assessed as inhibition of incorporation of dTTP into activated DNA primer after 60 mins
[1] = Inhibition of rice cv. Nipponbare recombinant C-terminal-His6-tagged DNA polymerase lambda expressed in Escherichia coli assessed as inhibition of incorporation of dTTP into poly(dA)/oligo(dT)18 after 60 mins; parameters: species or system Oryza sativa
Outline: (§1)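 Compound in DMSO was sonicated for 30 s, then held with enzyme (0.05 units final) at 0 °C for 10 min in 50 mM Tris-HCl pH 7.5, 1 mM DTT, 50% glycerol, 0.1 mM EDTA. The mixture was added to the standard reaction mix with poly(dA)/oligo(dT)18 (A/T = 2/1) and dTTP, 37 °C, 60 min. Activity was relative to no-inhibitor control; mean ± SE, three independent experiments.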

BALL-1 = assay: Growth inhibition of human BALL-1 cells after 24 hrs by WST-1 assay; format: functional; conditions: BALL-1, 24 h
Outline: (§2)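 Cancer cells were grown in McCoy's 5A with 10% FBS and penicillin/streptomycin, 37 °C, 5% CO2. Cells were seeded at 1 × 10^4 per well, cultured 12 h, then given compound (10 mM DMSO stock diluted in medium, 0.5% DMSO) for 24 h. WST-1 was added for 4 h and absorbance read at 450/630 nm. GI50 given as mean ± SE, five independent experiments.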

[2] = Inhibition of Thermus aquaticus DNA polymerase assessed as inhibition of incorporation of dTTP into poly(dA)/oligo(dT)18 after 60 mins at 74 degC
Outline: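 Taq pol (0.05 units) was preincubated with compound (DMSO, sonicated) at 0 °C for 10 min, then reacted with poly(dA)/oligo(dT)18 (A/T = 2/1) and dTTP at 74 °C for 60 min. Activity was expressed relative to no-inhibitor control; mean ± SE, three independent experiments.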

[3] = target: T1, DNA-directed DNA polymerase (Enterobacteria phage T4, UniProt P04415); assay: Inhibition of T4 bacteriophage DNA polymerase assessed as inhibition of incorporation of dTTP into poly(dA)/oligo(dT)18 after 60 mins; parameters: species or system Tequatrovirus T4; outline: as §1
T1 sequence (P04415 whole entry): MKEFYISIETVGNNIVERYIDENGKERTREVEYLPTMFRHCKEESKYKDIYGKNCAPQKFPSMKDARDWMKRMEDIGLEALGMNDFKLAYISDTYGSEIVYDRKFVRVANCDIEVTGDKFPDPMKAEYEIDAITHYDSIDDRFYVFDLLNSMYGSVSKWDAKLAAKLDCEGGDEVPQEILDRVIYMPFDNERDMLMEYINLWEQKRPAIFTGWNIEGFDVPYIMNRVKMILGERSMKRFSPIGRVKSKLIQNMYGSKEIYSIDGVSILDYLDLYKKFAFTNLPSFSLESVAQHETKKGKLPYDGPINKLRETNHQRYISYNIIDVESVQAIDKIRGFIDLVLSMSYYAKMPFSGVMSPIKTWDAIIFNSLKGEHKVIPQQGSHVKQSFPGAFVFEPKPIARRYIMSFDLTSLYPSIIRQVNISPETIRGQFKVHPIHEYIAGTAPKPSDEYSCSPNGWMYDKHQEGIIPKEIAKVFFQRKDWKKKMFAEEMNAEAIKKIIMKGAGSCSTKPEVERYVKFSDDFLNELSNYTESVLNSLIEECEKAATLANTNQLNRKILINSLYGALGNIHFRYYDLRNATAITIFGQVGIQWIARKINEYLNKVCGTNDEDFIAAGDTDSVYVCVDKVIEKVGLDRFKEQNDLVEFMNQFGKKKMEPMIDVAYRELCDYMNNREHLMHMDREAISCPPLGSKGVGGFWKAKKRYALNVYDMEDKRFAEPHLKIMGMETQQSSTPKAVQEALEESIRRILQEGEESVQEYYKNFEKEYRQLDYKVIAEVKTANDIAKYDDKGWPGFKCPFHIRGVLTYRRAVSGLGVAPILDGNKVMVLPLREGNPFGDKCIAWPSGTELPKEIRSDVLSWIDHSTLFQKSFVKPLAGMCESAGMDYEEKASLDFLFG

Thermus aquaticus = assay: Inhibition of Thermus aquaticus DNA polymerase assessed as inhibition of incorporation of dTTP into activated DNA primer after 60 mins
NUGC-3 = assay: Growth inhibition of human NUGC3 cells after 24 hrs by WST-1 assay; format: functional; conditions: NUGC-3, 24 h; outline: as §2
Escherichia coli = assay: Inhibition of Escherichia coli polymerase DNA polymerase 1 Klenow fragment assessed as inhibition of incorporation of dTTP into activated DNA primer after 60 mins
[4] = Inhibition of calf DNA polymerase alpha assessed as inhibition of incorporation of dTTP into poly(dA)/oligo(dT)18 after 60 mins; parameters: species or system Bos taurus; outline: as §1
HCT-116 = assay: Cell cycle arrest in human HCT116 cells assessed as accumulation at S-phase at GI50 by tritiated thymidine incorporation assay; format: functional, cell-based
[5] = target: Human immunodeficiency virus type 1 reverse transcriptase (Human immunodeficiency virus 1, UniProt Q72547); assay: Inhibition of HIV-1 reverse transcriptase assessed as inhibition of incorporation of dTTP into poly(rA)/oligo(dT)18 after 60 mins
Outline: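 Enzyme (0.05 units) was preincubated with compound in DMSO at 0 °C for 10 min in Tris-HCl pH 7.5/DTT/glycerol/EDTA buffer, then reacted at 37 °C for 60 min. Substrates were poly(rA)/oligo(dT)18 (A/T = 2/1) plus dTTP for HIV-1 RT, and oligo(dT)18 (3′-OH) primer plus dTTP for calf thymus TdT. Activity was relative to uninhibited control; mean ± SE of three experiments.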

Row | Compound | inhibition (Oryza sativa) | IC50 [1] | GI50 (BALL-1) | IC50 [2] | IC50 [3] | inhibition (Thermus aquaticus) | GI50 (NUGC-3) | inhibition (Escherichia coli) | IC50 [4] | Activity (HCT-116) | IC50 [5]
1 | C/C=C/C1=CC2=CC(=O)[C@@](C)(O)[C@@H](OC(=O)c3c(C)cc(O)cc3O)[C@@H]2CO1 | inactive | > 200 µM | 62 µM | > 200 µM | > 200 µM | inactive | 66.4 µM | inactive | 63.2 µM | Active | > 200 µM
2 | C/C=C/C1=CC2=CC(=O)[C@@](C)(OC(=O)c3c(C)cc(O)cc3O)[C@@H](O)[C@@H]2CO1 [PINOPHILIN A] | inactive | > 200 µM | 50.2 µM | > 200 µM | > 200 µM | inactive | 54.7 µM | inactive | 49.1 µM | Active | > 200 µM
3 | Cc1cc(O)cc(O)c1C(=O)O[C@H]1[C@@H]2COC(/C=C/CO)=CC2=CC(=O)[C@@]1(C)O [PINOPHILIN B] | inactive | > 200 µM | 90.4 µM | > 200 µM | > 200 µM | inactive | 96.8 µM | inactive | 89.5 µM | Active | > 200 µM
